Data taken from ChEMBL document CHEMBL4028840, “6-Nitro-2,3-dihydroimidazo[2,1-b][1,3]thiazoles: Facile synthesis and comparative appraisal against tuberculosis and neglected tropical diseases” (Bioorg Med Chem Lett, 2017).
Converted amounts (≈) assume the structure as drawn.

Tests used:
[1] = system: Mycobacterium tuberculosis; assay: Anti-tubercular activity against Mycobacterium tuberculosis H37Rv ATCC 27294 after 10 days under hypoxic condition by low-oxygen recovery assay; format: functional
In short: (§1)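 M. tuberculosis H37Rv MIC measured in two assays: aerobic growth by MABA and hypoxic exposure by LORA. Each value is the mean of ≥2 independent determinations.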

[2] = system: Mycobacterium tuberculosis; assay: Anti-tubercular activity against Mycobacterium tuberculosis H37Rv ATCC 27294 after 7 days under aerobic condition by microplate alamar blue assay; format: functional; in short: as §1
Leishmania infantum = assay: Anti-parasitic activity against Leishmania infantum MHOM/MA(BE)/67 amastigotes infected in mouse primary peritoneal macrophages after 5 days by giemsa staining based microscopic method; format: functional
In short: (§2)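 IC50 for growth inhibition of L. infantum, T. cruzi and T. brucei parasites, or for cytotoxicity toward human lung fibroblasts (MRC-5). Values are means of two or more independent experiments.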

Trypanosoma cruzi = assay: Anti-parasitic activity against Trypanosoma cruzi Tulahuen CL2 infected in human MRC5 cells after 7 days by chlorophenol red […]-D-galactopyranoside dye based assay; format: functional, cell-based; in short: as §2
[3] = system: Trypanosoma brucei brucei; assay: Anti-parasitic activity against Trypanosoma brucei brucei Squib-427 after 72 hrs by resazurin dye based fluorescence assay; format: functional; in short: as §2
[4] = Cytotoxicity against human MRC5 SV2 cells after 72 hrs by resazurin dye based fluorescence assay; format: cell-based; in short: as §2
Vero = assay: Cytotoxicity against African green monkey Vero cells after 72 hrs by MTS/PMS assay; format: cell-based; conditions: Chlorocebus sabaeus
In short: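 VERO mammalian cells exposed for 72 h. Cytotoxicity IC50 comes from a single test.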

[5] = Stability in pooled human liver microsomes assessed as compound remaining measured after 1 hr; format: ADME, microsome; conditions: read-out: Stability
[6] = Stability in CD-1 mouse liver microsomes assessed as compound remaining measured after 1 hr; format: ADME, microsome; conditions: read-out: Stability
[7] = Solubility in water at pH 7 after 15 mins by HPLC method; format: physicochemical; conditions: water, pH 7
In short: (§3)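 Solubility measured at 20 °C by HPLC, in water (pH 7) or 0.1 M HCl (pH 1).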

[8] = Solubility in HCl at pH 1 after 15 mins by HPLC method; format: physicochemical; in short: as §3
[9] = system: Mycobacterium tuberculosis; assay: Anti-tubercular activity against Mycobacterium tuberculosis infected in BALB/c mouse assessed as reduction in lung colony forming units at 100 mg/kg, po administered via gavage for 5 days each week for 3 weeks measured after 1 day post last dose relative to PA-824; format: functional
In short: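 Mouse model of acute TB infection. Oral dosing at 100 mg/kg daily, 5 days per week, for 3 weeks. Read-out is fold reduction in lung CFU, expressed as a ratio to the fold CFU reduction from the reference nitroimidazole run alongside.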

[10] = Mycobacterium tuberculosis, H37Rv ATCC 27294, 240 h, read-out: MIC
[11] = Mycobacterium tuberculosis, H37Rv ATCC 27294, 168 h, read-out: MIC
[12] = Leishmania infantum, MHOM/MA(BE)/67, 120 h
[13] = Trypanosoma cruzi, Tulahuen CL2, MRC5, 168 h
[14] = Trypanosoma brucei, Squib-427, 72 h

Structure (SMILES): CC1(COCc2ccc(Oc3ccccc3)cc2)Cn2c([N+](=O)[O-])cnc2S1 (stereo not drawn)
- MIC [1, 10]: > 128 µM
- MIC [2, 11]: > 128 µM
- IC50 (Leishmania infantum; [12]): 55 µM
- IC50 (Trypanosoma cruzi; [13]): 19 µM
- IC50 [3, 14]: 53 µM
- IC50 ([4]; Homo sapiens, MRC-5 SV2, 72 h): > 64 µM

Structure (SMILES): CC1(COCc2ccc(OC(F)(F)F)cc2)Cn2cc([N+](=O)[O-])nc2S1(=O)=O (stereo not drawn)
- MIC [1, 10]: 21 µM (≈ 8.85 µg/mL)
- MIC [2, 11]: > 128 µM
- IC50 (Leishmania infantum; [12]): > 64 µM
- IC50 (Trypanosoma cruzi; [13]): 0.97 µM
- IC50 [3, 14]: > 64 µM
- IC50 ([4]; Homo sapiens, MRC-5 SV2, 72 h): > 64 µM

Structure (SMILES): CC1(COc2ccc(OC(F)(F)F)cc2)Cn2cc([N+](=O)[O-])nc2[S+]1[O-] (stereo in doubt; 37)
- IC50 (Vero): > 128 µM
- MIC [1]: >128 µM
- MIC [2]: >128 µM
- IC50 (Leishmania infantum; [12]): > 64 µM
- IC50 (Trypanosoma cruzi; [13]): 2.3 µM
- IC50 [3, 14]: > 64 µM
- IC50 ([4]; Homo sapiens, MRC-5 SV2, 72 h): > 64 µM

Structure (SMILES): O=[N+]([O-])c1cn2c(n1)OC[C@@H](COc1ccc(OC(F)(F)F)cc1)C2
- remaining at 1 h [5]: 82%
- remaining at 1 h [6]: 94%

Structure (SMILES): CC1(COCc2ccc(-c3ccc(F)cc3)cc2)Cn2cc([N+](=O)[O-])nc2S1 (stereo not drawn)
- MIC [1, 10]: > 64 µM
- MIC [2, 11]: 1.5 µM (≈ 0.599 µg/mL)
- IC50 (Leishmania infantum; [12]): > 64 µM
- IC50 (Trypanosoma cruzi; [13]): 0.15 µM
- IC50 [3, 14]: > 64 µM
- IC50 ([4]; Homo sapiens, MRC-5 SV2, 72 h): > 64 µM

Structure (SMILES): CC1(COc2ccc(Oc3ccccc3)cc2)Cn2cc([N+](=O)[O-])nc2[S+]1[O-] (stereo in doubt; 40)
- MIC [1]: 25 µM (≈ 9.99 µg/mL)
- MIC [2, 11]: > 128 µM
- IC50 (Leishmania infantum): 42 µM
- IC50 (Trypanosoma cruzi): 0.75 µM
- IC50 [3]: 0.98 µM
- IC50 ([4]; mrc5 sv2): 51 µM

Structure (SMILES): CC1(COc2ccc(OC(F)(F)F)cc2)Cn2cc([N+](=O)[O-])nc2[S+]1[O-] (stereo in doubt; 38)
- MIC [1]: 58 µM (≈ 22.7 µg/mL)
- MIC [2]: 26 µM (≈ 10.2 µg/mL)
- IC50 (Trypanosoma cruzi): 1.7 µM
- IC50 [3]: 41 µM

Structure (SMILES): CC1(COCc2ccc(OC(F)(F)F)cc2)Cn2cc([N+](=O)[O-])nc2[S+]1[O-] (stereo in doubt; 19)
- MIC [2, 11]: > 128 µM
- IC50 (Trypanosoma cruzi): 3 µM

Structure (SMILES): CC1(COCc2ccc(OC(F)(F)F)cc2)Cn2c([N+](=O)[O-])cnc2S1 (stereo not drawn)
- IC50 (Vero): 45 µM
- MIC [1, 10]: 59 µM (≈ 23 µg/mL)
- MIC [2, 11]: 55 µM (≈ 21.4 µg/mL)
- IC50 (Leishmania infantum; [12]): > 64 µM
- IC50 (Trypanosoma cruzi; [13]): 7.3 µM
- IC50 [3, 14]: 22 µM
- IC50 ([4]; Homo sapiens, MRC-5 SV2, 72 h): 47 µM

Structure (SMILES): CC1(COc2ccc(N3CCC(Oc4ccc(OC(F)(F)F)cc4)CC3)cc2)Cn2cc([N+](=O)[O-])nc2S1 (stereo not drawn)
- IC50 (Vero): > 128 µM
- MIC [1, 10]: 71 µM (≈ 39.1 µg/mL)
- MIC [2, 11]: 0.073 µM (≈ 0.0402 µg/mL)
- IC50 (Leishmania infantum; [12]): 53 µM
- IC50 (Trypanosoma cruzi; [13]): 0.055 µM
- IC50 [3, 14]: 59 µM
- IC50 ([4]; Homo sapiens, MRC-5 SV2, 72 h): > 64 µM
- solubility at 0.25 h [7]: 0.18 µg/mL (≈ 0.327 µM)
- solubility at 0.25 h [8]: 13 µg/mL (≈ 23.6 µM)

Structure (SMILES): CC1(COc2ccc(Oc3ccccc3)cc2)Cn2cc([N+](=O)[O-])nc2S1(=O)=O (stereo not drawn)
- IC50 (Vero): > 128 µM
- MIC [1, 10]: > 128 µM
- MIC [2, 11]: > 128 µM
- IC50 (Leishmania infantum; [12]): 55 µM
- IC50 (Trypanosoma cruzi; [13]): 0.46 µM
- IC50 [3, 14]: 3.8 µM
- IC50 ([4]; Homo sapiens, MRC-5 SV2, 72 h): 45 µM

Structure (SMILES): O=[N+]([O-])c1cn2c(n1)OC(COc1ccc(Oc3ccccc3)cc1)C2 (stereo not drawn)
- IC50 (Vero): > 128 µM
- MIC [1, 10]: > 128 µM
- MIC [2, 11]: 0.96 µM (≈ 0.339 µg/mL)
- IC50 (Leishmania infantum; [12]): 3.4 µM
- IC50 (Trypanosoma cruzi; [13]): 3.1 µM
- IC50 [3, 14]: > 64 µM
- IC50 ([4]; Homo sapiens, MRC-5 SV2, 72 h): 19 µM

Structure (SMILES): C[C@]1(COCc2ccc(OC(F)(F)F)cc2)Cn2cc([N+](=O)[O-])nc2S1
- IC50 (Vero): 24 µM
- MIC [1, 10]: 5.8 µM (≈ 2.26 µg/mL)
- MIC [2, 11]: 0.2 µM (≈ 0.0779 µg/mL)
- IC50 (Leishmania infantum; [12]): > 64 µM
- IC50 (Trypanosoma cruzi; [13]): 0.57 µM
- IC50 [3, 14]: > 64 µM
- IC50 ([4]; Homo sapiens, MRC-5 SV2, 72 h): 43 µM
- remaining at 1 h [5]: 29%
- remaining at 1 h [6]: 0%

Structure (SMILES): CC1(COCc2ccc(OC(F)(F)F)cc2)Cn2cc([N+](=O)[O-])nc2O1 (stereo not drawn)
- solubility at 0.25 h [7]: 11 µg/mL (≈ 29.5 µM)
- fold change (FC) [9]: 0.025

Structure (SMILES): CC1(COc2ccc(-c3ccc(C(F)(F)F)cc3)cc2)Cn2cc([N+](=O)[O-])nc2S1 (stereo not drawn)
- IC50 (Vero): > 128 µM
- MIC [1, 10]: 46 µM (≈ 20 µg/mL)
- MIC [2, 11]: 0.12 µM (≈ 0.0523 µg/mL)
- IC50 (Leishmania infantum; [12]): > 64 µM
- IC50 (Trypanosoma cruzi; [13]): 0.035 µM
- IC50 [3, 14]: 52 µM
- IC50 ([4]; Homo sapiens, MRC-5 SV2, 72 h): > 64 µM

Structure (SMILES): CC1(COc2ccc(OC(F)(F)F)cc2)Cn2cc([N+](=O)[O-])nc2S1 (stereo not drawn)
- IC50 (Vero): > 128 µM
- MIC [1, 10]: 10 µM (≈ 3.75 µg/mL)
- MIC [2, 11]: 0.49 µM (≈ 0.184 µg/mL)
- IC50 (Leishmania infantum; [12]): > 64 µM
- IC50 (Trypanosoma cruzi; [13]): 0.38 µM
- IC50 [3, 14]: > 64 µM
- IC50 ([4]; Homo sapiens, MRC-5 SV2, 72 h): > 64 µM

Structure (SMILES): CC1(COc2ccc(-c3ccc(F)cc3)cc2)Cn2cc([N+](=O)[O-])nc2S1 (stereo not drawn)
- IC50 (Vero): > 128 µM
- MIC [1, 10]: > 64 µM
- MIC [2, 11]: 0.21 µM (≈ 0.0809 µg/mL)
- IC50 (Leishmania infantum; [12]): > 64 µM
- IC50 (Trypanosoma cruzi; [13]): 0.21 µM
- IC50 [3, 14]: > 64 µM
- IC50 ([4]; Homo sapiens, MRC-5 SV2, 72 h): > 64 µM

Structure (SMILES): CC1(COc2ccc(OC(F)(F)F)cc2)Cn2nc([N+](=O)[O-])nc2[S+]1[O-] (stereo not drawn)
- IC50 (Vero): 98 µM
- MIC [1, 10]: 90 µM (≈ 35.3 µg/mL)
- MIC [2, 11]: 9.3 µM (≈ 3.65 µg/mL)
- IC50 (Leishmania infantum; [12]): 0.9 µM
- IC50 (Trypanosoma cruzi; [13]): 1.2 µM
- IC50 [3, 14]: 3 µM
- IC50 ([4]; Homo sapiens, MRC-5 SV2, 72 h): 0.74 µM
